Columns and labels:
Homo sapiens [1] = assay: Tmax in chronic hepatitis B virus infected patient assessed as (1-((2-amino-6-hydroxy-9H-purin-9-yl)methyl)cyclopropoxy)me at 30 mg, po qd for 4 weeks by LC-MS analysis; format: ADME, organism-based; settings: in vivo, 672 h
Method in brief: (§1)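 Daily oral LB80380 was given to CHB patients over 4 weeks. Blood was drawn on day 1 and at steady state (weeks 2–4), predose and 0.5–24 h postdose. Plasma LB80331 (LLOQ 5 ng/ml) and LB80317 (LLOQ 10 ng/ml) were measured by LC-MS/MS after protein-precipitation extraction. Tmax was taken by noncompartmental analysis.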

Liver [2] = assay: Half life in CD-1 mouse liver assessed as (1-((2-amino-6-hydroxy-9H-purin-9-yl)methyl)cyclopropoxy)me at 30 mg/kg, po administered as single dose by LC-MS analysis; format: ADME, organism-based; set-up: dose 30 mg/kg, route oral; settings: in vivo
Method in brief: (§2)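 Male CD-1 mice given a single oral dose in 100% PEG 400. Samples extracted with perchloric acid and neutralized with ammonium bicarbonate. One aliquot assayed for the free analyte; the other treated with calf intestinal phosphatase to give the total including di-/triphosphates. Analysis by LC-MS/MS.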

Homo sapiens [3] = assay: AUC (0 to 24 hrs) in chronic hepatitis B virus infected patient assessed as (1-((2-amino-6-hydroxy-9H-purin-9-yl)methyl)cyclopropoxy)me at 120 mg, po qd for 4 weeks by LC-MS analysis; format: ADME, organism-based, Plasma; set-up: dose 120 mg, time < 24 hr, route oral; settings: in vivo
Method in brief: (§3)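 CHB patients (HBsAg/HBeAg positive), six per cohort, oral once daily for 4 weeks. Plasma sampled at steady state (weeks 2–4), predose and at 0.5, 1, 2, 3, 4, 6, 8 and 24 h postdose. Analysis by validated LC-MS/MS after protein-precipitation extraction with a stable-isotope internal standard; LLOQ 10 ng/ml for LB80317. Noncompartmental analysis gives Cmax, AUC0-24 and terminal t1/2.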

Liver [4] = assay: Half life in CD-1 mouse liver assessed as di- and triphosphates of (1-((2-amino-6-hydroxy-9H-purin-9-yl)methyl)cyclopropoxy)me at 30 mg/kg, po administered as single dose by LC-MS analysis; format: ADME, organism-based; set-up: dose 30 mg/kg, route oral; settings: in vivo; method in brief: as §2
Liver [5] = assay: Tmax in CD-1 mouse liver assessed as di- and triphosphates of (1-((2-amino-6-hydroxy-9H-purin-9-yl)methyl)cyclopropoxy)me at 30 mg/kg, po administered as single dose by LC-MS analysis; format: ADME, organism-based; set-up: dose 30 mg/kg, route oral; settings: in vivo
Method in brief: (§4)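 Male CD-1 mice received 30 mg/kg orally in 100% PEG 400. Plasma and snap-frozen liver were taken from 3 mice per time point at 1, 2, 4, 6, 10, 24 and 36 h. Samples were extracted with perchloric acid and neutralized with ammonium bicarbonate. Free LB80331/LB80317 was measured directly by LC-MS/MS; total, including di- and triphosphates, was measured after calf intestinal phosphatase treatment.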

Homo sapiens [6] = assay: Cmax in chronic hepatitis B virus infected patient assessed as (1-((2-amino-6-hydroxy-9H-purin-9-yl)methyl)cyclopropoxy)me at 60 mg, po qd for 4 weeks by LC-MS analysis; format: ADME, organism-based; set-up: dose 60 mg, route oral; settings: in vivo, 672 h; method in brief: as §3
Liver [7] = assay: Cmax in CD-1 mouse liver assessed as di- and triphosphates of (1-((2-amino-6-hydroxy-9H-purin-9-yl)methyl)cyclopropoxy)me at 30 mg/kg, po administered as single dose by LC-MS analysis; format: ADME, organism-based; set-up: dose 30 mg/kg, route oral; settings: in vivo; method in brief: as §2
Liver [8] = assay: Tmax in CD-1 mouse liver assessed as (1-((2-amino-6-hydroxy-9H-purin-9-yl)methyl)cyclopropoxy)me at 30 mg/kg, po administered as single dose by LC-MS analysis; format: ADME, organism-based; set-up: dose 30 mg/kg, route oral; settings: in vivo; method in brief: as §4
Plasma [9] = assay: Cmax in CD-1 mouse plasma assessed as (1-((2-amino-6-hydroxy-9H-purin-9-yl)methyl)cyclopropoxy)me at 30 mg/kg, po administered as single dose by LC-MS analysis; format: ADME, organism-based; set-up: dose 30 mg/kg, route oral; settings: in vivo; method in brief: as §2
Homo sapiens [10] = assay: AUC (0 to 24 hrs) in chronic hepatitis B virus infected patient assessed as (1-((2-amino-6-hydroxy-9H-purin-9-yl)methyl)cyclopropoxy)me at 60 mg, po qd for 4 weeks by LC-MS analysis; format: ADME, organism-based, Plasma; set-up: time < 24 hr, dose 60 mg, route oral; settings: in vivo; method in brief: as §3
Homo sapiens [11] = assay: Tmax in chronic hepatitis B virus infected patient assessed as (1-((2-amino-6-hydroxy-9H-purin-9-yl)methyl)cyclopropoxy)me at 60 mg, po qd for 4 weeks by LC-MS analysis; format: ADME, organism-based; settings: in vivo, 672 h; method in brief: as §1
Homo sapiens [12] = assay: Cmax in chronic hepatitis B virus infected patient assessed as (1-((2-amino-6-hydroxy-9H-purin-9-yl)methyl)cyclopropoxy)me at 240 mg, po qd for 4 weeks by LC-MS analysis; format: ADME, organism-based; set-up: dose 240 mg, route oral; settings: in vivo, 672 h; method in brief: as §3
Plasma [13] = assay: Half life in CD-1 mouse plasma assessed as (1-((2-amino-6-hydroxy-9H-purin-9-yl)methyl)cyclopropoxy)me at 30 mg/kg, po administered as single dose by LC-MS analysis; format: ADME, organism-based; set-up: dose 30 mg/kg, route oral; settings: in vivo; method in brief: as §2
Homo sapiens [14] = assay: Cmax in chronic hepatitis B virus infected patient assessed as (1-((2-amino-6-hydroxy-9H-purin-9-yl)methyl)cyclopropoxy)me at 120 mg, po qd for 4 weeks by LC-MS analysis; format: ADME, organism-based; set-up: dose 120 mg, route oral; settings: in vivo, 672 h; method in brief: as §3
Homo sapiens [15] = assay: AUC (0 to 24 hrs) in chronic hepatitis B virus infected patient assessed as (1-((2-amino-6-hydroxy-9H-purin-9-yl)methyl)cyclopropoxy)me at 30 mg, po qd for 4 weeks by LC-MS analysis; format: ADME, organism-based, Plasma; set-up: time < 24 hr, dose 30 mg, route oral; settings: in vivo; method in brief: as §3
Homo sapiens [16] = assay: Tmax in chronic hepatitis B virus infected patient assessed as (1-((2-amino-6-hydroxy-9H-purin-9-yl)methyl)cyclopropoxy)me at 240 mg, po qd for 4 weeks by LC-MS analysis; format: ADME, organism-based; settings: in vivo, 672 h; method in brief: as §1
Plasma [17] = assay: Tmax in CD-1 mouse plasma assessed as (1-((2-amino-6-hydroxy-9H-purin-9-yl)methyl)cyclopropoxy)me at 30 mg/kg, po administered as single dose by LC-MS analysis; format: ADME, organism-based; set-up: dose 30 mg/kg, route oral; settings: in vivo; method in brief: as §4
Liver [18] = assay: AUC (0 to 36 hrs) in CD-1 mouse liver assessed as (1-((2-amino-6-hydroxy-9H-purin-9-yl)methyl)cyclopropoxy)me at 30 mg/kg, po administered as single dose by LC-MS analysis; format: ADME, organism-based; set-up: time < 36 hr, dose 30 mg/kg, route oral; settings: in vivo; method in brief: as §2
Plasma [19] = assay: AUC (0 to 36 hrs) in CD-1 mouse plasma assessed as (1-((2-amino-6-hydroxy-9H-purin-9-yl)methyl)cyclopropoxy)me at 30 mg/kg, po administered as single dose by LC-MS analysis; format: ADME, organism-based; set-up: time < 36 hr, dose 30 mg/kg, route oral; settings: in vivo; method in brief: as §2
Homo sapiens [20] = assay: Half life in chronic hepatitis B virus infected patient assessed as (1-((2-amino-6-hydroxy-9H-purin-9-yl)methyl)cyclopropoxy)me at 60 mg, po qd for 4 weeks by LC-MS analysis; format: ADME, organism-based; settings: in vivo, 672 h; method in brief: as §3
Liver [21] = assay: AUC (0 to infinity) in CD-1 mouse liver assessed as (1-((2-amino-6-hydroxy-9H-purin-9-yl)methyl)cyclopropoxy)me at 30 mg/kg, po administered as single dose by LC-MS analysis; format: ADME, organism-based; set-up: time infinity, dose 30 mg/kg, route oral; settings: in vivo; method in brief: as §2
Liver [22] = assay: AUC (0 to infinity) in CD-1 mouse liver assessed as di- and triphosphates of (1-((2-amino-6-hydroxy-9H-purin-9-yl)methyl)cyclopropoxy)me at 30 mg/kg, po administered as single dose by LC-MS analysis; format: ADME, organism-based; set-up: time infinity, dose 30 mg/kg, route oral; settings: in vivo; method in brief: as §2
Homo sapiens [23] = assay: Cmax in chronic hepatitis B virus infected patient assessed as (1-((2-amino-6-hydroxy-9H-purin-9-yl)methyl)cyclopropoxy)me at 30 mg, po qd for 4 weeks by LC-MS analysis; format: ADME, organism-based; set-up: dose 30 mg, route oral; settings: in vivo, 672 h; method in brief: as §3
Liver [24] = assay: AUC (0 to 36 hrs) in CD-1 mouse liver assessed as di- and triphosphates of (1-((2-amino-6-hydroxy-9H-purin-9-yl)methyl)cyclopropoxy)me at 30 mg/kg, po administered as single dose by LC-MS analysis; format: ADME, organism-based; set-up: time < 36 hr, dose 30 mg/kg, route oral; settings: in vivo; method in brief: as §2
Homo sapiens [25] = assay: Half life in chronic hepatitis B virus infected patient assessed as (1-((2-amino-6-hydroxy-9H-purin-9-yl)methyl)cyclopropoxy)me at 120 mg, po qd for 4 weeks by LC-MS analysis; format: ADME, organism-based; settings: in vivo, 672 h; method in brief: as §3
Homo sapiens [26] = assay: Half life in chronic hepatitis B virus infected patient assessed as (1-((2-amino-6-hydroxy-9H-purin-9-yl)methyl)cyclopropoxy)me at 30 mg, po qd for 4 weeks by LC-MS analysis; format: ADME, organism-based; settings: in vivo, 672 h; method in brief: as §3
Homo sapiens [27] = assay: Half life in chronic hepatitis B virus infected patient assessed as (1-((2-amino-6-hydroxy-9H-purin-9-yl)methyl)cyclopropoxy)me at 240 mg, po qd for 4 weeks by LC-MS analysis; format: ADME, organism-based; settings: in vivo, 672 h; method in brief: as §3
Plasma [28] = assay: AUC (0 to infinity) in CD-1 mouse plasma assessed as (1-((2-amino-6-hydroxy-9H-purin-9-yl)methyl)cyclopropoxy)me at 30 mg/kg, po administered as single dose by LC-MS analysis; format: ADME, organism-based; set-up: time infinity, dose 30 mg/kg, route oral; settings: in vivo; method in brief: as §2
Homo sapiens [29] = assay: AUC (0 to 24 hrs) in chronic hepatitis B virus infected patient assessed as (1-((2-amino-6-hydroxy-9H-purin-9-yl)methyl)cyclopropoxy)me at 240 mg, po qd for 4 weeks by LC-MS analysis; format: ADME, organism-based, Plasma; set-up: time < 24 hr, dose 240 mg, route oral; settings: in vivo; method in brief: as §3
Homo sapiens [30] = assay: Tmax in chronic hepatitis B virus infected patient assessed as (1-((2-amino-6-hydroxy-9H-purin-9-yl)methyl)cyclopropoxy)me at 120 mg, po qd for 4 weeks by LC-MS analysis; format: ADME, organism-based; settings: in vivo, 672 h; method in brief: as §1
Liver [31] = assay: Cmax in CD-1 mouse liver assessed as (1-((2-amino-6-hydroxy-9H-purin-9-yl)methyl)cyclopropoxy)me at 30 mg/kg, po administered as single dose by LC-MS analysis; format: ADME, organism-based; set-up: dose 30 mg/kg, route oral; settings: in vivo; method in brief: as §2

Nc1nc(O)c2ncn(CC3(OCP(=O)(O)O)CC3)c2n1 [LB80317]
Tmax (Homo sapiens [1]): 6 h
t1/2 (Liver [2]): 9.9 h
AUC (Homo sapiens [3]): 1017 ng·h/mL
t1/2 (Liver [4]): 8.3 h
Tmax (Liver [5]): 1 h
Cmax (Homo sapiens [6]): 21 ng/mL
Cmax (Liver [7]): 107 µM
Tmax (Liver [8]): 1 h
Cmax (Plasma [9]): 0.6 µM
AUC (Homo sapiens [10]): 433 ng·h/mL
Tmax (Homo sapiens [11]): 8 h
Cmax (Homo sapiens [12]): 75 ng/mL
t1/2 (Plasma [13]): 8.6 h
Cmax (Homo sapiens [14]): 49 ng/mL
AUC (Homo sapiens [15]): 285 ng·h/mL
Tmax (Homo sapiens [16]): 4.5 h
Tmax (Plasma [17]): 4 h
AUC (Liver [18]): 3069 µM·h
AUC (Plasma [19]): 6 µM·h
t1/2 (Homo sapiens [20]): 62 h
AUC (Liver [21]): 3353 µM·h
AUC (Liver [22]): 2152 µM·h
Cmax (Homo sapiens [23]): 12 ng/mL
AUC (Liver [24]): 1883 µM·h
t1/2 (Homo sapiens [25]): 51 h
t1/2 (Homo sapiens [26]): 53 h
t1/2 (Homo sapiens [27]): 45 h
AUC (Plasma [28]): 6 µM·h
AUC (Homo sapiens [29]): 1449 ng·h/mL
Tmax (Homo sapiens [30]): 3 h
Cmax (Liver [31]): 243 µM
